Assay results as given in ChEMBL document CHEMBL4396972, “Glycyrrhizic acid derivatives as Dengue virus inhibitors” (Bioorg Med Chem Lett, 2019).
Active and inactive are the calls of the source. The rule behind the calls is not given here.

The molecules below were run on dengue virus type 2 (assay: Antiviral activity against DENV2 16681 infected in African green monkey Vero E6 cells assessed as reduction in virus induced cytopathic effect at 10 uM measured after 96 hrs by reverse phase contrast microscopy). Settings: Vero C1008.
Format: functional, organism-based
Summary of the method: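 Vero E6 cells in supporting DMEM infected with DENV2 strain 16681 (MOI 0.01), then treated immediately with compound at 10 μM. After 96 h incubation, cytopathic effect photographed by reverse phase-contrast microscopy and scored semi-quantitatively (−, +, ++, +++) against infected controls.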
`COC(=O)[C@@]1(C)CC[C@]2(C)CC[C@]3(C)C(=CC(=O)[C@@H]4[C@@]5(C)CC[C@H](O[C@H]6O[C@H](C(=O)N/N=C/c7ccncc7)[C@@H](O)[C@H](O)[C@H]6O[C@@H]6O[C@H](C(=O)N/N=C/c7ccncc7)[C@@H](O)[C@H](O)[C@H]6O)C(C)(C)[C@@H]5CC[C@]43C)[C@@H]2C1` was tested, and the inhibition was “inactive”. For `COC(=O)[C@@H](NC(=O)[C@H]1O[C@@H](O[C@H]2[C@@H](O[C@H]3CC[C@]4(C)[C@H]5C(=O)C=C6[C@@H]7C[C@@](C)(C(=O)N[C@H](C(=O)OC)C(C)C)CC[C@]7(C)CC[C@@]6(C)[C@]5(C)CC[C@H]4C3(C)C)O[C@H](C(=O)N[C@H](C(=O)OC)C(C)C)[C@@H](O)[C@@H]2O)[C@H](O)[C@@H](O)[C@@H]1O)C(C)C`, the inhibition was “inactive”. With `COC(=O)[C@@H](Cc1c[nH]c2ccccc12)NC(=O)[C@H]1O[C@@H](O[C@H]2[C@@H](O[C@H]3CC[C@]4(C)[C@H]5C(=O)C=C6[C@@H]7C[C@@](C)(C(=O)N[C@H](Cc8c[nH]c9ccccc89)C(=O)OC)CC[C@]7(C)CC[C@@]6(C)[C@]5(C)CC[C@H]4C3(C)C)O[C@H](C(=O)N[C@H](Cc3c[nH]c4ccccc34)C(=O)OC)[C@@H](O)[C@@H]2O)[C@H](O)[C@@H](O)[C@@H]1O` the inhibition was “inactive”. In the case of `COC(=O)[C@@]1(C)CC[C@]2(C)CC[C@]3(C)C(=CC(=O)[C@@H]4[C@@]5(C)CC[C@H](O[C@H]6O[C@H](C(=O)NN)[C@@H](O)[C@H](O)[C@H]6O[C@@H]6O[C@H](C(=O)NN)[C@@H](O)[C@H](O)[C@H]6O)C(C)(C)[C@@H]5CC[C@]43C)[C@@H]2C1`, the inhibition was “inactive”. With `COC(=O)[C@H](CC(C)C)NC(=O)[C@H]1O[C@@H](O[C@H]2[C@@H](O[C@H]3CC[C@]4(C)[C@H]5C(=O)C=C6[C@@H]7C[C@@](C)(C(=O)N[C@@H](CC(C)C)C(=O)OC)CC[C@]7(C)CC[C@@]6(C)[C@]5(C)CC[C@H]4C3(C)C)O[C@H](C(=O)N[C@@H](CC(C)C)C(=O)OC)[C@@H](O)[C@@H]2O)[C@H](O)[C@@H](O)[C@@H]1O` the inhibition was “inactive”. `COC(=O)[C@H](Cc1ccccc1)NC(=O)[C@H]1O[C@@H](O[C@H]2[C@@H](O[C@H]3CC[C@]4(C)[C@H]5C(=O)C=C6[C@@H]7C[C@@](C)(C(=O)N[C@@H](Cc8ccccc8)C(=O)OC)CC[C@]7(C)CC[C@@]6(C)[C@]5(C)CC[C@H]4C3(C)C)O[C@H](C(=O)N[C@@H](Cc3ccccc3)C(=O)OC)[C@@H](O)[C@@H]2O)[C@H](O)[C@@H](O)[C@@H]1O` was tested, and the inhibition was “inactive”. `COC(=O)C[C@H](NC(=O)[C@H]1O[C@@H](O[C@H]2[C@@H](O[C@H]3CC[C@]4(C)[C@H]5C(=O)C=C6[C@@H]7C[C@@](C)(C(=O)O)CC[C@]7(C)CC[C@@]6(C)[C@]5(C)CC[C@H]4C3(C)C)O[C@H](C(=O)N[C@@H](CC(=O)OC)C(=O)OC)[C@@H](O)[C@@H]2O)[C@H](O)[C@@H](O)[C@@H]1O)C(=O)O` was tested, and the inhibition was “Active”. For `CC[C@H](C)[C@H](NC(=O)[C@H]1O[C@@H](O[C@H]2[C@@H](O[C@H]3CC[C@]4(C)[C@H]5C(=O)C=C6[C@@H]7C[C@@](C)(C(=O)N[C@H](C(=O)OC)[C@@H](C)CC)CC[C@]7(C)CC[C@@]6(C)[C@]5(C)CC[C@H]4C3(C)C)O[C@H](C(=O)N[C@H](C(=O)OC)[C@@H](C)CC)[C@@H](O)[C@@H]2O)[C@H](O)[C@@H](O)[C@@H]1O)C(=O)OC`, the inhibition was “inactive”. In the case of `COC(=O)CC[C@H](NC(=O)[C@H]1O[C@@H](O[C@H]2[C@@H](O[C@H]3CC[C@]4(C)[C@H]5C(=O)C=C6[C@@H]7C[C@@](C)(C(=O)N[C@@H](CCC(=O)OC)C(=O)OC)CC[C@]7(C)CC[C@@]6(C)[C@]5(C)CC[C@H]4C3(C)C)O[C@H](C(=O)N[C@@H](CCC(=O)OC)C(=O)OC)[C@@H](O)[C@@H]2O)[C@H](O)[C@@H](O)[C@@H]1O)C(=O)OC`, the inhibition was “inactive”. `COC(=O)[C@H](Cc1ccc(O)cc1)NC(=O)[C@H]1O[C@@H](O[C@H]2[C@@H](O[C@H]3CC[C@]4(C)[C@H]5C(=O)C=C6[C@@H]7C[C@@](C)(C(=O)N[C@@H](Cc8ccc(O)cc8)C(=O)OC)CC[C@]7(C)CC[C@@]6(C)[C@]5(C)CC[C@H]4C3(C)C)O[C@H](C(=O)N[C@@H](Cc3ccc(O)cc3)C(=O)OC)[C@@H](O)[C@@H]2O)[C@H](O)[C@@H](O)[C@@H]1O` was tested, and the inhibition was “inactive”. For `COC(=O)[C@@]1(C)CC[C@]2(C)CC[C@]3(C)C(=CC(=O)[C@@H]4[C@@]5(C)CC[C@H](O[C@H]6O[C@H](C(=O)N/N=C/c7ccc(N(C)C)cc7)[C@@H](O)[C@H](O)[C@H]6O[C@@H]6O[C@H](C(=O)N/N=C/c7ccc(N(C)C)cc7)[C@@H](O)[C@H](O)[C@H]6O)C(C)(C)[C@@H]5CC[C@]43C)[C@@H]2C1`, the inhibition was “inactive”. With `COC(=O)[C@@]1(C)CC[C@]2(C)CC[C@]3(C)C(=CC(=O)[C@@H]4[C@@]5(C)CC[C@H](O[C@H]6O[C@H](C(=O)N/N=C/c7ccc(O)cc7)[C@@H](O)[C@H](O)[C@H]6O[C@@H]6O[C@H](C(=O)N/N=C/c7ccc(O)cc7)[C@@H](O)[C@H](O)[C@H]6O)C(C)(C)[C@@H]5CC[C@]43C)[C@@H]2C1` the inhibition was “Active”. For `COC(=O)[C@@H](Cc1ccccc1)NC(=O)[C@H]1O[C@@H](O[C@H]2[C@@H](O[C@H]3CC[C@]4(C)[C@H]5C(=O)C=C6[C@@H]7C[C@@](C)(C(=O)N[C@H](Cc8ccccc8)C(=O)OC)CC[C@]7(C)CC[C@@]6(C)[C@]5(C)CC[C@H]4C3(C)C)O[C@H](C(=O)N[C@H](Cc3ccccc3)C(=O)OC)[C@@H](O)[C@@H]2O)[C@H](O)[C@@H](O)[C@@H]1O`, the inhibition was “inactive”. In the case of `CC1(C)[C@@H](O[C@H]2O[C@H](C(=O)N[C@@H](Cc3ccccc3)C(=O)O)[C@@H](O)[C@H](O)[C@H]2O[C@@H]2O[C@H](C(=O)N[C@@H](Cc3ccccc3)C(=O)O)[C@@H](O)[C@H](O)[C@H]2O)CC[C@]2(C)[C@H]3C(=O)C=C4[C@@H]5C[C@@](C)(C(=O)N[C@@H](Cc6ccccc6)C(=O)O)CC[C@]5(C)CC[C@@]4(C)[C@]3(C)CC[C@@H]12`, the inhibition was “inactive”. For `COC(=O)[C@@H](CC(C)C)NC(=O)[C@H]1O[C@@H](O[C@H]2[C@@H](O[C@H]3CC[C@]4(C)[C@H]5C(=O)C=C6[C@@H]7C[C@@](C)(C(=O)N[C@H](CC(C)C)C(=O)OC)CC[C@]7(C)CC[C@@]6(C)[C@]5(C)CC[C@H]4C3(C)C)O[C@H](C(=O)N[C@H](CC(C)C)C(=O)OC)[C@@H](O)[C@@H]2O)[C@H](O)[C@@H](O)[C@@H]1O`, the inhibition was “Active”.

These molecules were tested on dengue virus type 2 (assay: Antiviral activity against DENV2 16681 infected in African green monkey Vero E6 cells assessed as inhibitory rate of NS4B positive cells at 10 uM measured after 96 hrs incubation by DAPI staining based immunofluorescence method). Settings: Dengue virus, 16681, Vero C1008, 96 h.
Format: functional
Summary of the method: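 Vero E6 cells in DMEM infected with DENV2 strain 16681 at MOI 0.01, treated at once with compound (0, 0.1, 1, 10 μM), 96 h. Immunofluorescence with anti-NS4B antibody and DAPI counterstain. Infectivity taken as NS4B-positive cells over DAPI-stained total cells. Inhibitory rate = (1 − NS4B-positive % treated infected / NS4B-positive % mock-treated infected) × 100.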
With `COC(=O)C[C@H](NC(=O)[C@H]1O[C@@H](O[C@H]2[C@@H](O[C@H]3CC[C@]4(C)[C@H]5C(=O)C=C6[C@@H]7C[C@@](C)(C(=O)O)CC[C@]7(C)CC[C@@]6(C)[C@]5(C)CC[C@H]4C3(C)C)O[C@H](C(=O)N[C@@H](CC(=O)OC)C(=O)OC)[C@@H](O)[C@@H]2O)[C@H](O)[C@@H](O)[C@@H]1O)C(=O)O` the inhibition at 10 µM was 35.8%. `COC(=O)[C@@]1(C)CC[C@]2(C)CC[C@]3(C)C(=CC(=O)[C@@H]4[C@@]5(C)CC[C@H](O[C@H]6O[C@H](C(=O)N/N=C/c7ccc(O)cc7)[C@@H](O)[C@H](O)[C@H]6O[C@@H]6O[C@H](C(=O)N/N=C/c7ccc(O)cc7)[C@@H](O)[C@H](O)[C@H]6O)C(C)(C)[C@@H]5CC[C@]43C)[C@@H]2C1` gave an inhibition at 10 µM of 32.5%. With `COC(=O)[C@@H](CC(C)C)NC(=O)[C@H]1O[C@@H](O[C@H]2[C@@H](O[C@H]3CC[C@]4(C)[C@H]5C(=O)C=C6[C@@H]7C[C@@](C)(C(=O)N[C@H](CC(C)C)C(=O)OC)CC[C@]7(C)CC[C@@]6(C)[C@]5(C)CC[C@H]4C3(C)C)O[C@H](C(=O)N[C@H](CC(C)C)C(=O)OC)[C@@H](O)[C@@H]2O)[C@H](O)[C@@H](O)[C@@H]1O` the inhibition at 10 µM was 53.1%.
